Results as given in ChEMBL document CHEMBL1122845, “Inhibitors of blood platelet aggregation. Effects of some 1,2-benzisothiazol-3-ones on platelet responsiveness to adenosine diphosphate and collagen” (J Med Chem, 1985).
Values joined by “and” are separate entries in the source; they are usually repeats but may differ in a detail not shown here. Equal values may be shown once. Where a name gives a salt, the structure may show the parent alone.

How the values were obtained:
Homo sapiens [1] = organism: Homo sapiens; experiment: In vitro inhibitory activity against human platelet aggregation in the presence of Adenosine diphosphate; assay type: functional
Method in brief: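 Human citrated PRP, platelet count adjusted to 350000/µL with autologous platelet-poor plasma. 90 µL PRP preincubated 3 min at 37 °C with compound or saline (DMF vehicle where needed), stirred at 1100 rpm. ADP chosen per preparation to give a clear first-phase response (typically 1 µM). Photometric read-out: maximum rise in light transmission within 1 min. IC50 determined.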

Homo sapiens [2] = organism: Homo sapiens; experiment: (§1) In vitro inhibitory activity against human platelet aggregation in the presence of collagen; assay type: functional
Method in brief: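 Aggregation measured photometrically in human citrated PRP (350000 platelets/µL, stirred at 1100 rpm). Compound or saline preincubated 3 min at 37 °C. Collagen at a just-maximal level chosen for each sample (typically 0.7-1.4 µg/mL). Maximum increase in light transmission measured. IC50 = concentration giving 50% inhibition.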

Rattus norvegicus [3] = experiment: The compound was tested ex vivo at a dose of 0.3 mmol/kg for collagen induced platelet aggregation in rat; assay type: functional
Method in brief: (§2)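 Male rats (~200 g) or guinea pigs (~300 g), overnight fasted, n=5-10, received compound orally in 1% methylcellulose (5 mL/kg); vehicle-only controls. After 2 h, CO2 kill and vena cava blood into citrate (102 mM rat, 129 mM guinea pig). PRP set to 800000/µL (rat) or 500000/µL (guinea pig). Collagen EC50 (response of 50 mm; max 50 µg/mL) interpolated from a log plot. Dose ratio = treated/control mean EC50; t-test. Pooled PRP sometimes used.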

Rattus norvegicus [4] = experiment: The compound was tested ex vivo at a dose of 0.08 mmol/kg for ADP induced platelet aggregation in rat; assay type: functional
Method in brief: (§3)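 Fasted male rats (~200 g) or guinea pigs (~300 g), n=5-10, dosed orally (5 mL/kg) in 1% methylcellulose; methylcellulose alone as control. Killed with CO2 after 2 h. Vena cava blood citrated (102 mM rat, 129 mM guinea pig); PRP adjusted to 800000/µL (rat) or 500000/µL (guinea pig). EC25 for first-phase ADP aggregation (max 8 µM) interpolated from two 2-fold-spaced ADP levels. Dose ratio = treated/control mean EC25; Student's t-test. Some groups tested as pooled PRP.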

Cavia porcellus [5] = experiment: Ex vivo inhibition of collagen induced guinea pig platelet aggregation following 0.08 mmol/kg administration.; assay type: functional; method in brief: as §2
Cavia porcellus [6] = experiment: Ex vivo inhibition of ADP induced guinea pig platelet aggregation following 0.08 mmol/kg administration.; assay type: functional; method in brief: as §3
Rattus norvegicus [7] = experiment: The compound was tested ex vivo at a dose of 0.08 mmol/kg for collagen induced platelet aggregation in rat; assay type: functional; method in brief: as §2
Cavia porcellus [8] = experiment: The compound was tested ex vivo at a dose of 0.04 mmol/kg for collagen induced platelet aggregation in guinea pig; assay type: functional; method in brief: as §2
Cavia porcellus [9] = experiment: The compound was tested ex vivo at a dose of 0.04 mmol/kg for ADP induced platelet aggregation in guinea pig; assay type: functional; method in brief: as §3
Rattus norvegicus [10] = experiment: The compound was tested ex vivo at a dose of 0.15 mmol/kg for ADP induced platelet aggregation in rat; assay type: functional; method in brief: as §3
Rattus norvegicus [11] = experiment: The compound was tested ex vivo at a dose of 0.15 mmol/kg for collagen induced platelet aggregation in rat; assay type: functional; method in brief: as §2
Rattus norvegicus [12] = experiment: The compound was tested ex vivo at a dose of 0.3 mmol/kg for ADP induced platelet aggregation in rat; assay type: functional; method in brief: as §3
Rattus norvegicus [13] = organism: Rattus norvegicus; experiment: The compound was tested ex vivo for collagen induced platelet aggregation in rat; assay type: functional; method in brief: as §2
Homo sapiens [14] = organism: Homo sapiens; experiment: as §1; assay type: functional, organism-based
Cavia porcellus [15] = organism: Cavia porcellus; experiment: The compound was tested ex vivo for ADP induced platelet aggregation in guinea pig; assay type: functional; method in brief: as §3
Rattus norvegicus [16] = organism: Rattus norvegicus; experiment: The compound was tested ex vivo for ADP induced platelet aggregation in rat; assay type: functional; method in brief: as §3
Cavia porcellus [17] = experiment: The compound was tested ex vivo at a dose of 0.08 mmol/kg or collagen induced platelet aggregation in guinea pig; assay type: functional; method in brief: as §2
Cavia porcellus [18] = experiment: The compound was tested ex vivo at a dose of 0.08 mmol/kg for collagen induced platelet aggregation in guinea pig; assay type: functional; method in brief: as §2
Cavia porcellus [19] = experiment: The compound was tested ex vivo at a dose of 0.08 mmol/kg for ADP induced platelet aggregation in guinea pig; assay type: functional; method in brief: as §3
Cavia porcellus [20] = experiment: The compound was tested ex vivo at a dose of 0.15 mmol/kg for ADP induced platelet aggregation in guinea pig; assay type: functional; method in brief: as §3
Cavia porcellus [21] = experiment: The compound was tested ex vivo at a dose of 0.15 mmol/kg for collagen induced platelet aggregation in guinea pig; assay type: functional; method in brief: as §2
Homo sapiens [22] = experiment: The compound was tested ex vivo at a dose of 0.1 mmol/kg for ADP induced platelet aggregation in rat
Cavia porcellus [23] = experiment: The compound was tested at a dose of 0.08 mmol/kg ex vivo for collagen induced platelet aggregation in guinea pig; assay type: functional; method in brief: as §2
Cavia porcellus [24] = experiment: The compound was tested ex vivo fat a dose of 0.15 mmol/kg for collagen induced platelet aggregation in guinea pig; assay type: functional; method in brief: as §2

Compound | Activity (Cavia porcellus [5]) | Activity (Cavia porcellus [6]) | Activity (Rattus norvegicus [10]) | Activity (Rattus norvegicus [11]) | also measured
O=c1c2ccccc2sn1CCc1ccccn1 |  |  |  |  | IC50 (Homo sapiens [1]): 20 µM; IC50 (Homo sapiens [2]): 12 µM; Activity (Rattus norvegicus [3]): 0.7
O=c1c2ccccc2sn1CCCN1CCCCC1 | >26 | 3.7 |  |  | Activity (Rattus norvegicus [4]): 1; IC50 (Homo sapiens [2]): 17 µM; Activity (Rattus norvegicus [7]): 2.4
Cc1cc(C)c2c(=O)n(CCN3CCCCC3)sc2c1 | >21 | >24 |  |  | Activity (Cavia porcellus [8]): >21; Activity (Cavia porcellus [9]): 2.1
CCN(CC)CCn1sc2cc(Cl)c(Cl)cc2c1=O |  |  | 0.8 | 2.1 | Activity (Rattus norvegicus [3]): 6.5; Activity (Rattus norvegicus [12]): 1.2
CC(=O)Oc1ccccc1C(=O)O [ASPIRIN] |  |  |  |  | Activity (Rattus norvegicus [13]): 1.5 and 1.8; IC50 (Homo sapiens [1]): > 1000 µM; IC50 (Homo sapiens [14]): 68 µM; Activity (Cavia porcellus [15]): 1; Activity (Rattus norvegicus [16]): 1.1 and 1
O=c1c2ccccc2sn1CCCCCN1CC2CCC(CC2)C1 |  | 1.2 |  |  | Activity (Cavia porcellus [17]): 2.8
COc1cc(OC)c2c(=O)n(CCN3CCCCC3)sc2c1 | >10 | >27 |  |  | 
O=c1c2cc(Cl)c(Cl)cc2sn1CCN1CC2CCC(CC2)C1 |  |  |  |  | Activity (Rattus norvegicus [3]): 1
O=c1c2ccccc2sn1CCCN1CCOCC1 | 2.5 | 1.3 |  |  | 
Cc1cc(C)c2c(=O)n(CCN3CCCC3)sc2c1 | >23 | >32 |  |  | Activity (Cavia porcellus [18]): > 23; Activity (Cavia porcellus [19]): > 32
O=c1c2ccccc2sn1CCN1CCCCC1 | 5 | 1.4 |  |  | Activity (Rattus norvegicus [4]): 1.7; Activity (Rattus norvegicus [7]): 4
O=c1c2ccccc2sn1CCCCN1CCCC1 | 1.9 | 1.4 |  |  | 
COc1cc2sn(CCN3CCCC3)c(=O)c2cc1OC |  |  | 1.1 | 1.8 | 
COc1cc2sn(CCN3CCCCC3)c(=O)c2cc1OC |  |  | 1.1 | 2.2 | Activity (Cavia porcellus [20]): 1.9; collagen EC50 dose ratio (treated/control) (Cavia porcellus [21]): 7.3
O=c1[nH]sc2ccccc12 |  |  |  |  | IC50 (Homo sapiens [1]): > 200 µM; IC50 (Homo sapiens [2]): 34 µM; Activity (Rattus norvegicus [3]): 1
COc1cc2sn(CCCCN3CC4CCC(CC4)C3)c(=O)c2cc1OC | 5.4 | 2.6 |  |  | Activity (Rattus norvegicus [4]): 1.4; IC50 (Homo sapiens [1]): 99 µM; IC50 (Homo sapiens [14]): 16 µM; Activity (Rattus norvegicus [7]): 2.4
O=c1c2cc(Cl)c(Cl)cc2sn1CCc1ccccn1 |  |  | 1 | 1 | 
Clc1ccccc1CN1CCc2sccc2C1 [TICLOPIDINE HYDROCHLORIDE] |  |  |  |  | IC50 (Homo sapiens [22]): 2 mM; IC50 (Homo sapiens [14]): 1060 µM
COc1cc2sn(CCCN3CC4CCC(CC4)C3)c(=O)c2cc1OC | 1.6 | 0.9 |  |  | 
O=c1c2cc(Cl)c(Cl)cc2sn1CCN1CCCC1 |  |  | 1.4 | 1.8 | 
Cc1cc2sn(CCN3CCCC3)c(=O)c2cc1C |  |  | 1.4 | 2.7 | Activity (Cavia porcellus [20]): 1.9; Activity (Cavia porcellus [21]): > 10
Cc1cc(C)c2c(=O)n(CCCN3CCCCC3)sc2c1 |  | 1.4 |  |  | Activity (Cavia porcellus [23]): 6.7
O=c1c2ccccc2sn1CCN1CCOCC1 |  |  | 1 | 1 | 
O=c1c2ccccc2sn1CCCCN1CC2CCC(CC2)C1 | 4.1 | 1.6 |  |  | 
O=c1c2ccccc2sn1-c1ccccc1 |  |  | 0.9 | 1.1 | 
O=c1c2ccccc2sn1CCN1CC2CCC(CC2)C1 |  |  | 1.6 | 2.2 | Activity (Cavia porcellus [24]): 1.7; Activity (Cavia porcellus [20]): 1.1
